Measured values: ChEMBL document CHEMBL1153110, “Optimization of (4,4-difluoro-1,2,3,4-tetrahydro-5H-1-benzazepine-5-ylidene)acetamide derivatives as arginine vasopressin V2 receptor agonists and discussion of their binding modes” (Bioorg Med Chem, 2009)

Tests used:
[1] = target: T1, Vasopressin V2 receptor (Homo sapiens, UniProt P30518); test: Displacement of [3H]vasopressin from human vasopressin V2 receptor expressed in CHO cells by microplate scintillation counting; assay type: cell-based
Procedure, shortened: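 Membranes came from human V2-expressing CHO cells: hypotonic lysis, then centrifugation at 1000g and 35,000g at 4 °C. They were incubated with [3H]vasopressin at 0.91 nmol/L final in 50 mmol/L Tris-HCl pH 7.4, filtered on GF/B and washed with ice-cold Tris buffer. Retained radioactivity was scintillation counted. Assays were run in triplicate.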

[2] = target: Vasopressin V1a receptor (Homo sapiens, UniProt P37288); test: Displacement of [3H]vasopressin from human vasopressin V1A receptor expressed in CHO cells by microplate scintillation counting; assay type: cell-based
[3] = target: Vasopressin V1a/V2 (Homo sapiens) (UniProt P30518+P37288); test: Selectivity ratio of Ki for human vasopressin V1A receptor to Ki for human vasopressin V2 receptors
[4] = target: T1, Vasopressin V2 receptor; test: Agonist activity at human vasopressin V2 receptor expressed in CHO cells assessed as cAMP accumulation by HTRF assay; assay type: functional, cell-based
Procedure, shortened: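 CHO cells with human V2 receptor were grown to subconfluence and serum-starved for 24 h. They were then exposed to test compound for 10 min at 37 °C in α-MEM with 1 mmol/L IBMX and 0.1% BSA, and lysed in PBS with 0.2% Triton X-100. cAMP was read by HTRF. EC50 is the concentration giving 50% of the maximal AVP response. Triplicate.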

[5] = target: T1, Vasopressin V2 receptor; test: Intrinsic activity at human vasopressin V2 receptor expressed in CHO cells assessed as cAMP accumulation by HTRF assay relative to AVP; assay type: functional, cell-based
Procedure, shortened: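 Intrinsic activity was measured in the cAMP HTRF assay in human V2-CHO cells: 24 h serum-free, then 10 min at 37 °C with 1 mmol/L IBMX. It is the compound's maximal response as a percentage of the maximal AVP response (100%). Assays were run in triplicate.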

[6] = tested on: Rattus norvegicus; test: Antidiuretic activity in water-loaded po dosed Wistar rat assessed as decrease in urinary excretion administered 15 mins prior to water loading measured up to 4 hrs; assay type: functional; conditions: Urine
Procedure, shortened: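 Male Wistar rats (200–300 g) were pre-screened for at least 70% excretion of an oral water load. They were deprived of feed and water and dosed orally without anesthesia. Distilled water (30 mL/kg po) was given 15 min later, and urine was collected in metabolic cages for 4 h (n = 3–6). Excretion was expressed as % of the loaded volume. ED50, the dose lowering excretion to 50%, came from linear regression.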

Sequence of Vasopressin V1a receptor (P37288 whole entry): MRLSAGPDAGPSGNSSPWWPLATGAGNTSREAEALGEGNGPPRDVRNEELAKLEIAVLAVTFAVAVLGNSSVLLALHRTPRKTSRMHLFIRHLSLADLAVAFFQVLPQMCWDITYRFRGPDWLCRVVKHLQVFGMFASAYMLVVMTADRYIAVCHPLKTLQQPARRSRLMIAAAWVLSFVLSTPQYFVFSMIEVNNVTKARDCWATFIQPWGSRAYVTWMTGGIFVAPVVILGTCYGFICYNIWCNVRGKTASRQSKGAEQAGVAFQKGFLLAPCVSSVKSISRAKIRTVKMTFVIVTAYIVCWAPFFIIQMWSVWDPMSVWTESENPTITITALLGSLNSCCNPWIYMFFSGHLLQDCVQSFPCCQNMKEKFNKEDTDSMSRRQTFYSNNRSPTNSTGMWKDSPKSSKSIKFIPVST
T1 sequence (P30518 whole entry): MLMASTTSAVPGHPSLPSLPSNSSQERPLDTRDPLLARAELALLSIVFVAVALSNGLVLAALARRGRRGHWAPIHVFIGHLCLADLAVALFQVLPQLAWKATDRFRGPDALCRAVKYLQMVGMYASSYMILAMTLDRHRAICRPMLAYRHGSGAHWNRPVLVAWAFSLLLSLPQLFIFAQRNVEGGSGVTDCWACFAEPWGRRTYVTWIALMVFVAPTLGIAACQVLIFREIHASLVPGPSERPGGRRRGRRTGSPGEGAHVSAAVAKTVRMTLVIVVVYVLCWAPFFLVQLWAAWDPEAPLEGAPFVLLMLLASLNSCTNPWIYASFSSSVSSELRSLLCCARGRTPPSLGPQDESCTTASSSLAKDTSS
Sequence of Vasopressin V1a/V2 (Homo sapiens) (P30518 whole entry, looked up): as the sequence (P30518 whole entry) above
Sequence of Vasopressin V1a/V2 (Homo sapiens) (P37288 whole entry, looked up): as the sequence (P37288 whole entry) above

Structure (SMILES)	Ki [1] [nM]	Ki [2] [nM]	Ratio Ki [3]	EC50 [4] [nM]	Intrinsic activity [5] [%]	ED50 [6] [mg/kg]
Cc1ccn(-c2ccc(C(=O)N3CCC(F)(F)/C(=C\C(=O)NCCO)c4ccccc43)c(C(F)(F)F)c2)n1	78	170	2.2	2.4	115	0.2
C[C@@H]1CCN(c2ccc(C(=O)N3CCC(F)(F)/C(=C\C(=O)NCCO)c4ccccc43)c(C(F)(F)F)c2)C1	16	39	2.4	1	114	0.04
C[C@H]1CCN(c2ccc(C(=O)N3CCC(F)(F)/C(=C\C(=O)NCCO)c4ccccc43)c(Cl)c2)C1	14	17	1.2	0.98	109	
C[C@H]1CCN(c2ccc(C(=O)N3CCC(F)(F)/C(=C\C(=O)NCCO)c4ccccc43)c(C(F)(F)F)c2)C1	14	43	3.1	1	111	0.012
Cc1ccn(-c2ccc(C(=O)N3CCC(F)(F)/C(=C\C(=O)NCCO)c4ccccc43)c(Cl)c2)n1			2.9		93.9	0.14
C[C@@H]1CCN(c2ccc(C(=O)N3CCC(F)(F)/C(=C\C(=O)NCCO)c4ccccc43)c(Cl)c2)C1	13	13	1	0.99	118	
